Experimental findings from ChEMBL document CHEMBL1221204, “Spliceostatin A targets SF3b and inhibits both splicing and nuclear retention of pre-mRNA” (Nat Chem Biol, 2007) are described below.

Active and inactive are the calls of the source. The calls are words filed in the database; no cut-off is given here.

For orientation: half-life means the time in which the quantity being followed falls by half.

The subject of data set [1] is SF3b complex (Homo sapiens). In words: Binding affinity to SF3b SAP155/SAP145/SAP130 complex in human HeLa cells at 2 uM by Western blotting. Background: Immunoblotting shows a protein as a band on a membrane.
Data set [2] has as its target Splicing factor 3B subunit 1 (Homo sapiens) (UniProt O75533). In words: Binding affinity to SAP155 in human HeLa cells at 2 uM by LC-MS/MS analysis.
Data set [3] addresses T1, Splicing factor 3B subunit 2 (Homo sapiens) (UniProt Q13435).
T1 sequence (whole entry): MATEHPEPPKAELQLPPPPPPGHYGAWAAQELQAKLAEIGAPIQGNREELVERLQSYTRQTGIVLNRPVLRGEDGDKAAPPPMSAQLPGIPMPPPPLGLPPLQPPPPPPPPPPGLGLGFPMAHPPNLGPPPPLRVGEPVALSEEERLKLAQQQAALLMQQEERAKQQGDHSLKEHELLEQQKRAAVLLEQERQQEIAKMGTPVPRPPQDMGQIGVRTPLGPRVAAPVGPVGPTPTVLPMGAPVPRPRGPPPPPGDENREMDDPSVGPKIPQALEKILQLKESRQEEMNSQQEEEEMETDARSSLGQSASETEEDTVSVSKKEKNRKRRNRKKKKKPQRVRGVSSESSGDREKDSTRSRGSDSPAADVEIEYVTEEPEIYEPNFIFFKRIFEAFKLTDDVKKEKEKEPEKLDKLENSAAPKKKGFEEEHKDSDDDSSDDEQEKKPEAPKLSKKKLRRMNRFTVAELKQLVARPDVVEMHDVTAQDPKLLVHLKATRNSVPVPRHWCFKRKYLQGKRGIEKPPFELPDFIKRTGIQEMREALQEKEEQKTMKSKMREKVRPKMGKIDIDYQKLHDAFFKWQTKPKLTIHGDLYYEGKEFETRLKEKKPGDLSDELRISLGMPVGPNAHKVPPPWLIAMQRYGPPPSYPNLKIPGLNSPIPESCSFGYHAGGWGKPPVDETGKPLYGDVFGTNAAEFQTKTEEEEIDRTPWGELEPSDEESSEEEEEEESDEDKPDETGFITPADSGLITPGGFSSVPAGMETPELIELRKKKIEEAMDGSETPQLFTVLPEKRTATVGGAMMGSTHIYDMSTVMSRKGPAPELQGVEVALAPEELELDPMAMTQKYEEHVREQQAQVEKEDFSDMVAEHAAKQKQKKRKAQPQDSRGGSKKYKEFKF
In words: Binding affinity to SAP145 in human HeLa cells at 2 uM by LC-MS/MS analysis. Type of data set: cell-based.

For data set [4], the target named is Splicing factor 3B subunit 3 (Homo sapiens) (UniProt Q15393). Nature of the data set: Binding affinity to SAP130 in human HeLa cells at 2 uM by LC-MS/MS analysis.
Chain of Splicing factor 3B subunit 3 (Homo sapiens) (Q15393 whole entry, looked up, the tested form may be a part): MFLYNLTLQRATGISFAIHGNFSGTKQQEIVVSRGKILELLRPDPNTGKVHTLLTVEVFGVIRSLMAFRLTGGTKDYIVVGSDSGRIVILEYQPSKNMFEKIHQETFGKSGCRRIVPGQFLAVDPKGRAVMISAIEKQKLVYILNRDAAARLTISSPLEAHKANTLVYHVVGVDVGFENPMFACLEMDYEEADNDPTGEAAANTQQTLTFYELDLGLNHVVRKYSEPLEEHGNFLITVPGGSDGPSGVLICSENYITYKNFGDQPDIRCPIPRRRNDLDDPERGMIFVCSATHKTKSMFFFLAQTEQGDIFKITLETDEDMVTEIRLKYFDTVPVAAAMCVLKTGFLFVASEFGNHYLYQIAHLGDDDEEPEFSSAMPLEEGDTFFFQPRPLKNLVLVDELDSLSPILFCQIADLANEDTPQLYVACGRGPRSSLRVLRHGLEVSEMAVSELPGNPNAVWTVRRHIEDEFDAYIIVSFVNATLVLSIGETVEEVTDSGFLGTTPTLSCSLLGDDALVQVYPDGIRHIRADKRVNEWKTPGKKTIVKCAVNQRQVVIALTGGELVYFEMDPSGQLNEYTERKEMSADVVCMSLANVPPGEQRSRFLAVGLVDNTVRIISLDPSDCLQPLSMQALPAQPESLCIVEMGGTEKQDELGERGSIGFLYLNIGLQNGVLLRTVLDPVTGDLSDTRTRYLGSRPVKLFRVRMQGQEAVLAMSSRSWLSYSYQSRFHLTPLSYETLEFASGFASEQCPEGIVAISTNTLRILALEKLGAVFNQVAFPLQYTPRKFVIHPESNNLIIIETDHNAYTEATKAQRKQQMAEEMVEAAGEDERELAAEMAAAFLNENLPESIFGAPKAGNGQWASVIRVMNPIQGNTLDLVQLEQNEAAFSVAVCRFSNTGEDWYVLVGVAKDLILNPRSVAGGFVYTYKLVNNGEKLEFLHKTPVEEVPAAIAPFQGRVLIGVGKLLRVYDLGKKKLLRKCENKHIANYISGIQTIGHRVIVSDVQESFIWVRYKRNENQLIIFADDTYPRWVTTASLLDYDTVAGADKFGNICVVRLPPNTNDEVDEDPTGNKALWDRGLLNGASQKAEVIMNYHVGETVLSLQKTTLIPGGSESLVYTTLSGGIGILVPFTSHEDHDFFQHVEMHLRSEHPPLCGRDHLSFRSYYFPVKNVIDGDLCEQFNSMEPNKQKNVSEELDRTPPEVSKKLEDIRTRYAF
Data set [5] concerns HeLa. Nature of the data set: Induction of truncated p27 expression in human HeLa cells at 1 to 1000 nM by Western blot analysis. In kind it is functional, cell-based.
Data set [6] deals with A549. In words: Induction of p27 expression in human A549 cells at 1 to 100 ng/ml after 14 hrs by immunoblotting. Type of data set: functional, cell-based. An outline of the steps: (§1)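 Human cell lines (HeLa, HEK 293T, MCF7, A549) cultured in DMEM with 10% heat-inactivated FBS. Cells treated with graded FR901464 concentrations for 14 h. Extracts immunoblotted for p27 and the truncated p27* form, with chemiluminescent detection.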

For data set [7], the system named is HeLa. In words: Induction of CDK2 expression in human HeLa cells at 100 ng/ml after 14 hrs by Western blotting. In kind it is functional, cell-based.
In data set [8] the test system is HeLa. In words: Induction of p21 expression in human HeLa cells at 100 ng/ml after 16 hrs by Western blotting. In kind it is functional, cell-based. An outline of the steps: (§2)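 HeLa cells grown in DMEM with 10% FBS and treated with FR901464 at 100 ng ml-1 for 16 h. Lysates prepared by sonication in ice-cold IP buffer with protease inhibitors. Proteins separated by SDS-PAGE and immunoblotted with anti-p16, anti-p21 and anti-p27 antibodies; chemiluminescence detection.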

In data set [9] the test system is HeLa. Nature of the data set: Induction of truncated p27 expression in human HeLa cells at 100 ng/ml after 14 hrs in presence of […] proteasome inhibitor MG132. In kind it is functional, cell-based.
In data set [10] the test system is HeLa. In words: Induction of p27 expression in human HeLa cells at 100 ng/ml after 14 hrs in presence of […] proteasome inhibitor MG132. Type of data set: functional, cell-based.
Data set [11] has as its system MCF7. In words: Induction of truncated p27 expression in human MCF7 cells at 1 to 100 ng/ml after 14 hrs by immunoblotting. In kind it is functional, cell-based. The essentials:
as §1

In data set [12] the target is Cyclin-dependent kinase 2 (Homo sapiens) (UniProt P24941). Nature of the data set: Induction of CDK2 in HEK293T cells transfected with FLAG-tagged p27 at 200 nM by autoradiography. In kind it is cell-based. The settings on record: HEK-293T. The essentials:
(§3)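 HEK 293T cells were transfected with pcDNA3.1, FLAG-p27 or FLAG-p27*, or were treated with MeOH, FR901464 (20, 200 nM) or SSA (190 nM). CDK2 was immunoprecipitated and its kinase activity read by autoradiography with histone H1 and (gamma-32P)ATP. Associated proteins were detected by western blotting.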

In data set [13] the test system is HeLa. In words: Induction of cyclin A expression in human HeLa cells at 100 ng/ml after 14 hrs by Western blotting. In kind it is functional, cell-based.
For data set [14], the system named is HeLa. In words: Induction of p16 expression in human HeLa cells at 100 ng/ml after 16 hrs by Western blotting. In kind it is functional, cell-based. The essentials: as §2
Data set [15] has as its system MCF7. In words: Induction of p27 expression in human MCF7 cells at 1 to 100 ng/ml after 14 hrs by immunoblotting. Type of data set: functional, cell-based. The essentials:
as §1

Data set [16] has as its system A549. Nature of the data set: Induction of truncated p27 expression in human A549 cells at 1 to 100 ng/ml after 14 hrs by immunoblotting. In kind it is functional, cell-based. An outline of the steps: as §1
Data set [17] deals with Cyclin-dependent kinase 2 (Homo sapiens) (UniProt P24941). Nature of the data set: Induction of CDK2 in HEK293T cells transfected with FLAG-tagged p27 at 20 nM by Western blot analysis. In kind it is cell-based. The settings on record: HEK-293T. The essentials:
as §3

Data set [18] has as its system HeLa. In words: Induction of CDK4 expression in human HeLa cells at 100 ng/ml after 14 hrs by Western blotting. In kind it is functional, cell-based.
Data set [19] has as its system HeLa. In words: Induction of CDK6 expression in human HeLa cells at 100 ng/ml after 14 hrs by Western blotting. In kind it is functional, cell-based.
Data set [20] has as its system HEK-293T. In words: Induction of FLAG-tagged p27 expression in HEK293T cells at 100 ng/ml after 14 hrs by Western blotting. In kind it is functional, cell-based. Conditions: Homo sapiens.
Data set [21] has as its system HEK-293T. Nature of the data set: Induction of p27 expression in HEK293T cells at 1 to 100 ng/ml after 14 hrs by immunoblotting. Type of data set: functional, cell-based. Conditions: Homo sapiens. An outline of the steps: as §1
Data set [22] has as its system HeLa. In words: Induction of p27 expression in human HeLa cells at 100 ng/ml after 16 hrs by Western blotting. Type of data set: functional, cell-based. An outline of the steps: as §2
Data set [23] can be described thus: Half life of the compound in culture medium by HPLC analysis. Type of data set: physicochemical.
The target of data set [24] is Cyclin-dependent kinase 2 (Homo sapiens) (UniProt P24941). In words: Induction of CDK2 in HEK293T cells transfected with FLAG-tagged truncated p27 at 20 nM by Western blot analysis. In kind it is cell-based. The settings on record: HEK-293T. An outline of the steps:
as §3

For data set [25] the target is unchanged. In words: Induction of CDK2 in HEK293T cells transfected with FLAG-tagged truncated p27 at 200 nM by autoradiography. Conditions: HEK-293T. In kind it is cell-based. The essentials: as §3
The subject of data set [26] is HEK-293T. Nature of the data set: Induction of truncated p27 expression in HEK293T cells at 1 to 100 ng/ml after 14 hrs by immunoblotting. In kind it is functional, cell-based. Conditions: Homo sapiens. An outline of the steps:
as §1

For data set [27], the system named is HeLa. Nature of the data set: Induction of p27 expression in human HeLa cells at 1 to 100 ng/ml after 14 hrs by immunoblotting. In kind it is functional, cell-based. An outline of the steps: as §1
The test system of data set [28] is COS-7. Nature of the data set: Induction of subcellular localization in p27 in african green monkey COS7 cells at 10 ng/ml after 6 hrs by immunofluorescence assay. Type of data set: functional, cell-based. Conditions: Chlorocebus aethiops.
The test system of data set [29] is COS-7. Nature of the data set: Induction of subcellular localization in truncated p27 in african green monkey COS7 cells at 10 ng/ml after 6 hrs by immunofluorescence assay. Type of data set: functional, cell-based. Conditions: Chlorocebus aethiops.
Data set [30] deals with HeLa. In words: Induction of truncated p27 expression in human HeLa cells up to 500 nM after 14 hrs by Western blotting. In kind it is functional, cell-based. An outline of the steps:
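HeLa cells were exposed for 14 h to 1, 3, 10, 30, 100 and 300 ng ml-1. Cell extracts were immunoblotted for p27 and its C-terminally truncated form p27*, with chemiluminescent read-out.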

Chain of Splicing factor 3B subunit 1 (Homo sapiens) (O75533 whole entry, looked up): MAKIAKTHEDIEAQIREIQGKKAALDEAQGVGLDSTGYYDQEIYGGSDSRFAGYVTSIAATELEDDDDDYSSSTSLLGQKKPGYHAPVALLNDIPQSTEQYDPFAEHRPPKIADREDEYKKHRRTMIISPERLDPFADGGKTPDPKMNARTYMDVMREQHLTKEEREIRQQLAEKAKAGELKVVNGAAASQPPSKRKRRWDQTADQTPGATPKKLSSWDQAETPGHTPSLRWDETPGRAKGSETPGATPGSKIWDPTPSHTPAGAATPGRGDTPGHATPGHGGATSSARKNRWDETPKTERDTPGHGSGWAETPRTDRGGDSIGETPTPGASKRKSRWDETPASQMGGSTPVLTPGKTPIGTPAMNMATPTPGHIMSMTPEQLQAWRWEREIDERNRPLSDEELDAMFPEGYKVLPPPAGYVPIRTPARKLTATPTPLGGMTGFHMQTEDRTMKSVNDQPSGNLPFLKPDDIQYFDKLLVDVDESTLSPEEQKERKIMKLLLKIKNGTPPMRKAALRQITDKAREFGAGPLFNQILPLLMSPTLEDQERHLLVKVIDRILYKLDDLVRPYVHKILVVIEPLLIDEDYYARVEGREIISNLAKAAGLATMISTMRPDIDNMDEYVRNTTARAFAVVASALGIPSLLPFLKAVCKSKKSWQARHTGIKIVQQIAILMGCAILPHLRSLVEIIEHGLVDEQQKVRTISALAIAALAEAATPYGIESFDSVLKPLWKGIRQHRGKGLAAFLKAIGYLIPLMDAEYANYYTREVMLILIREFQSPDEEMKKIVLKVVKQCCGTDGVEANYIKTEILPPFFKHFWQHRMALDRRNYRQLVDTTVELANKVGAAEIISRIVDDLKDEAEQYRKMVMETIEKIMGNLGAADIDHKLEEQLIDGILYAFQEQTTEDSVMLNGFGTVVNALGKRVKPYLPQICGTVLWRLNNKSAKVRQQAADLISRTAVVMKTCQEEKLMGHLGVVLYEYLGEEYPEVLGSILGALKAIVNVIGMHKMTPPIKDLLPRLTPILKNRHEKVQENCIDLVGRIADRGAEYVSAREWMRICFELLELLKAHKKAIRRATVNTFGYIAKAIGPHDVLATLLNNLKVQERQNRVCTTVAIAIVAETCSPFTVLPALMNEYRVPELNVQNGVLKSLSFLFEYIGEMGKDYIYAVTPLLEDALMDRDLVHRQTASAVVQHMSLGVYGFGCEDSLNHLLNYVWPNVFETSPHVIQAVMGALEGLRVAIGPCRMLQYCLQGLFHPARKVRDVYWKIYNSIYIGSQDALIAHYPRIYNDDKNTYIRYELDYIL

In the case of `CC(=O)O[C@@H](C)/C=C\C(=O)N[C@@H]1C[C@H](C)[C@H](C/C=C(C)/C=C/[C@H]2O[C@](C)(OCCNC(=O)CCCCCNC(=O)CCCCCNC(=O)CCCC[C@@H]3SC[C@@H]4NC(=O)N[C@@H]43)C[C@@]3(CO3)[C@@H]2O)O[C@@H]1C`, the outcome in data set [1], in data set [2], in data set [3], in data set [4] and in data set [5] was Active.
As to `CC(=O)O[C@@H](C)/C=C\C(=O)N[C@@H]1C[C@H](C)[C@H](C/C=C(C)/C=C/[C@H]2O[C@](C)(O)CC3(CO3)[C@@H]2O)O[C@@H]1C` (single isomer, unassigned), the outcome in data set [6], in data set [7], in data set [8], in data set [9], in [10] and in data set [11] was Active. The result in [12], in data set [13], in data set [14], in [15], in [16] and in data set [18] was Active. Further, the result in [19], in data set [20], in data set [21], in data set [22], in [26] and in data set [27] was Active. The result in data set [17], in [24] and in [25] was inactive. Besides, in data set [23], the half-life came to 45 min.
With `CCC(=C/[C@H](C)C/C=C/C(C)=C/[C@@H](C)C(=O)[C@@H](C)[C@H](O)[C@@H](C)C/C(C)=C/C(=O)O)/C=C/[C@@H]1OC(=O)C=C[C@@H]1C`, the result in [28] and in data set [29] was Active.
In the case of `CO[C@]1(C)C[C@@]2(CO2)[C@H](OC(C)=O)[C@@H](/C=C/C(C)=C/C[C@@H]2O[C@H](C)[C@H](NC(=O)/C=C\[C@H](C)OC(C)=O)C[C@@H]2C)O1`, the outcome in data set [30] was inactive.
